# Source: PubChem BioAssay AID2611 (Broad Institute, 2010)
# Tested on: BJeLR fibroblasts viability, Alamar Blue fluorescence, 48 h
# Assay: viability loss in RAS-dependent TERT BJ cells – cell-based, alamar blue fluorescence, powder samples, dose response (AID 2611)
# How it was run: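 Schedule: 48 h compound treatment, ~16 h dye step; Measured by: Alamar blue fluorescence, excitation 544 nm, emission 590 nm; Measure: viable cell number from alamar blue conversion signal.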
row,SMILES,EC50 [µM]
1,COc1ccc(N(C(=O)CCl)C(C(=O)NCCc2ccccc2)c2cccs2)cc1Cl (centres undefined),2.43
2,CCCCCCCN(C(=O)CCl)c1cccc(C)c1,5.74
3,C=CCOc1ccccc1CN(C(=O)CCl)c1ccc2c(c1)OCO2,18.6
4,COc1ccc(CN(CCC(c2ccccc2)c2ccc(OC(C)C)cc2)C(=O)CCl)cc1OC (centres undefined),2.71
5,CCOc1ccc(Nc2nc(N)nc(CCl)n2)cc1,2.89
6,COc1cccc(N(C(=O)CCl)C(C(=O)NCCc2ccccc2)c2cccs2)c1 (centres undefined),3.2
7,Cc1ccc(N(C(=O)CCl)C(C(=O)NC2CCCCC2)c2cccnc2)cc1C (centres undefined),2.27
8,COc1ccc(N(C(=O)CCl)C(C(=O)NCCc2ccccc2)c2cccs2)cc1 (centres undefined),2.26
9,COC(=O)[C@@H]1Cc2c([nH]c3ccccc23)C(C)(C)N1C(=O)CCl,6.2
10,Cc1ccc(C2CC(c3cccs3)=NN2C(=O)CCl)cc1 (centres undefined),4.62
11,COc1ccc(C(C(=O)NC2CCCCC2)N(C(=O)CCl)c2cccc(Cl)c2)cc1 (centres undefined),3.36
12,Nc1nc(CCl)nc(Nc2ccc3ccccc3c2)n1,2.06
13,COc1ccc(C(C(=O)NC2CCCCC2)N(C(=O)CCl)c2ccc(C)cc2)cc1 (centres undefined),7.65
14,O=C(CCl)N=c1sccn1Cc1ccccc1Cl,12.1
